# From ChEMBL document CHEMBL1122498, “Improved delivery through biological membranes. 11. A redox chemical drug-delivery system and its use for brain-specific delivery of phenylethylamine” (1983)
# Experiments:
# Format in all cases: functional
# [1] = species: Homo sapiens; experiment: In vitro facile oxidative conversion to the corresponding quaternary derivative 5a in heparinized human whole blood
# [2] = species: Rattus norvegicus; experiment: Half life during the site specific conversion to the quaternary derivative 5a in rat brain homogenate was determined
# Procedure, shortened: (§1)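 Rat brain (2.0 g) homogenized in 10 mL phosphate buffer pH 7.4, centrifuged, heated 50 °C for 5 min, recentrifuged, and diluted to 100 mL (2%). To 10 mL was added 0.2 mL of 6.25 × 10⁻⁴ M methanolic dihydro derivative. First-order k and t1/2 derived.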
# [3] = species: Rattus norvegicus; experiment: In vitro facile oxidative conversion to the corresponding quaternary derivative 5a in rat brain homogenate; procedure, shortened: as §1
# [4] = species: Homo sapiens; experiment: Half life during the site specific conversion to the quaternary derivative 5a in heparinized human whole blood was determined
# [5] = species: Rattus norvegicus; experiment: Half life during the site specific conversion to the quaternary derivative 5a in rat liver homogenate was determined
# Procedure, shortened: (§2)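 Sprague-Dawley rat liver (5.0 g) homogenized in 50 mL phosphate buffer pH 7.4, centrifuged, heated 50 °C for 5 min, recentrifuged, and diluted to 250 mL (2%). Dihydro derivative (0.2 mL of 6.25 × 10⁻⁴ M in methanol) diluted to 10 mL with homogenate. UV scans at 37 °C from 400 to 250 nm every 5 min for 1 h against a homogenate/methanol reference. First-order k and t1/2 derived.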
# [6] = species: Homo sapiens; experiment: In vitro facile oxidative conversion to the corresponding quaternary derivative 5a in fresh human plasma
# Procedure, shortened: (§3)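 Dihydro derivative in methanol (0.2 mL of 6.25 × 10⁻⁴ M) diluted to 10 mL with 20% fresh human plasma in phosphate buffer pH 7.4. Held at 37 °C with UV scans 400–250 nm every 10 min for 2 h against a plasma/methanol reference. Oxidation to the pyridinium salt followed by loss at ~350 nm and gain at 262 nm. First-order k and t1/2 derived.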
# [7] = species: Rattus norvegicus; experiment: In vitro facile oxidative conversion to the corresponding quaternary derivative 5a in rat liver homogenate; procedure, shortened: as §2
# [8] = species: Homo sapiens; experiment: Half life during the site specific conversion to the quaternary derivative 5a in fresh human plasma was determined; procedure, shortened: as §3
SMILES,Activity [1],T1/2 [2] [min],Activity [3],T1/2 [4] [min],T1/2 [5] [min],Activity [6],Activity [7],T1/2 [8] [min]
CN1C=C(C(=O)NCCc2ccccc2)CC(C(=O)NCCc2ccccc2)=C1,0.494 10e-4 K s-1,1370,0.084 10e-4 K s-1,234,,,,
CN1C=CCC(C(=O)NCCc2ccccc2)=C1,8.4 10e-4 K s-1,28.2,4.12 10e-4 K s-1,13.7,14.4,1.8 10e-4 K s-1,8.13 10e-4 K s-1,64.2
CCOC(=O)C1=CN(C)C=C(C(=O)NCCc2ccccc2)C1,1.13 10e-4 K s-1,666,0.174 10e-4 K s-1,70.2,,,,
O=C(NCCc1ccccc1)C1=CN(Cc2ccccc2)C=CC1,4.74 10e-4 K s-1,55,2.1 10e-4 K s-1,24.4,15.3,0.74 10e-4 K s-1,7.5 10e-4 K s-1,156
